OX1R antag-1 – human HCRTR1 antagonism. O43613. CHO/OX1R cells, Fluo-8 calcium fluorescence, orexin A. inhibition, % at 5 µM. 0.43% of 330,000 active;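 active = inhibition above its plate's threshold, mean inhibition of all tested compounds on the plate plus 3 SD, cut at about 37% in these data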;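 note: 0% = orexin A challenge wells and 100% = SB-334867-A antagonist wells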
Target sequence (O43613 whole entry, looked up): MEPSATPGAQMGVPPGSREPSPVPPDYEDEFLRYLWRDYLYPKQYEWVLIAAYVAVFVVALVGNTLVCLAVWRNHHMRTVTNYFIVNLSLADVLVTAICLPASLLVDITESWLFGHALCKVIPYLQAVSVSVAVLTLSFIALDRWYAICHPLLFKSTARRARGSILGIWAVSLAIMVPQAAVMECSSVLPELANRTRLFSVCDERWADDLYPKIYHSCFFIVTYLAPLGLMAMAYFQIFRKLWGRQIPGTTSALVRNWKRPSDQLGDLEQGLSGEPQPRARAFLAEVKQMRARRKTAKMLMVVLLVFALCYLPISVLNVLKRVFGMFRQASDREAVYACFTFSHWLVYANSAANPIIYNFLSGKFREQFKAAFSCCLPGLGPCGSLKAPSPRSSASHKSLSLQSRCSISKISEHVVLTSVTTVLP
CHO parental Ca – signal in parental CHO cells, OX1R antagonist counter-screen | parental CHO-K1, ATP-induced calcium, Fluo-8 fluorescence | inhibition, % at 5.6 µM | 0.63% of 330,000 active | AID 463079;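 active = inhibition above that plate's mean sample inhibition plus 3 SD, cut at about 26% in these data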;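 note: 0% = ATP-challenged DMSO wells and 100% = DMSO wells without ATP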
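Measured by: calcium-sensitive Fluo-8 fluorescence / Test system: CHO parental line / Controls: ATP-challenged DMSO wells low, unchallenged DMSO wells high / Measure: % inhibition / Compound: single nominal dose of 5.6 µM per compound / Replicates: single well per compound, no replicates / Reagent: ATP as calcium-mobilizing challenge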
TAAR1 agonist – agonists of human TAAR1; Q96RJ0; activation, % at 3 µM; AID 624467; CHO RD-HGA16 TAAR1, Fluo-8 calcium fluorescence; vehicle wells 0%, saturating PEA agonist 100%; 0.99% of 360,000 active;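 active = activation above the mean activation of all test compounds in the run plus 3 SD, cut at about 38% in these data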
Target sequence (Q96RJ0 whole entry, looked up): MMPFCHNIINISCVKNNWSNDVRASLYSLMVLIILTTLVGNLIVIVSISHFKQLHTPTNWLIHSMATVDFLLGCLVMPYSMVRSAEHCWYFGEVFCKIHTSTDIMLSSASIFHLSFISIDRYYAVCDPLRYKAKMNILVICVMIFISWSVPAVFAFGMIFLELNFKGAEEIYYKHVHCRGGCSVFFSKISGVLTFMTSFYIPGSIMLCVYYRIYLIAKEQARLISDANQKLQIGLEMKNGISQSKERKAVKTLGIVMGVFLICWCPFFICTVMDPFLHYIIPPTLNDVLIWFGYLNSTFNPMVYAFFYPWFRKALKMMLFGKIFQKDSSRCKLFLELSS
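System: CHO-derived RD-HGA16 cells with stable Gα16 and human TAAR1 / Times: 17-24 h plating, Fluo-8 75 min 37 °C, 30 min RT / Technique: calcium-sensitive Fluo-8 signal, excitation 470-495, emission 515-575 nm / Measure: % activation relative to PEA EC100 response / Benchmarks: DMSO and PEA EC100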
OX1R antag-2 – blocks the human orexin 1 receptor; inhibition, % at 6.6 µM; O43613; 1.8% of 330,000 active; OX1R-expressing cells, FRET antagonist read-out; in the data active = inhibition mostly above about 38%, no sharp cut-off; inactive = mostly below about 40%;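 note: 0% = agonist challenge alone and 100% = reference antagonist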
TAAR1 antagonist – antagonists of human TAAR1 | CHO RD-HGA16 TAAR1, Fluo-8 calcium fluorescence, antagonist | inhibition, % at 3 µM | 1.5% of 360,000 active | AID 624466;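 active = inhibition above a per-plate cutoff, the mean inhibition of test compounds on that plate plus 3 SD, cut at about 49% in these data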;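 note: 0% = DMSO plus EC80 beta-PEA response and 100% = DMSO alone without agonist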
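Test system – hTAAR1-expressing CHO RD-HGA16 cells, Gα16-coupled · Also added – β-PEA at EC80 concentration, post-compound challenge · Compound – 3 µM, single point · Incubation – dye loading 75 min at 37 °C, then 30 min room temperature · Measured by – Fluo-8 intracellular calcium dye fluorescence, real-time kinetic reads · Benchmarks – vehicle and agonist controls · Replicates – singlicate, one well per test compound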
TAAR1 ag confirm – human TAAR1 agonism, confirmed | shares compounds with TAAR1 agonist | CHO RD-HGA16 TAAR1, Fluo-8 calcium fluorescence; scaled: DMSO 0%, maximal phenethylamine 100% | activation, % at 3 µM | 82% of 2,400 active;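 active = activation above a cutoff set at the run's mean compound activation plus 3 SD, cut at about 39% in these data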
Ga16 nonsel ag – counter-screen for TAAR1 agonists: nonselective agonists in parental cells. shares compounds with TAAR1 agonist. CHO-Ga16 parental, Fluo-8 calcium fluorescence; normalized to maximal ATP response, DMSO zero. activation, % at 3 µM. 50% of 2,400 active. AID 651787;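 active = activation above the run cutoff, the mean activation over all tested wells plus 3 SD, cut at about 12% in these data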;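 note: 0% = DMSO wells and 100% = maximal ATP response on the peak over basal ratio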
TAAR1 desens – counter-screen for human TAAR1 agonists: agonists that desensitize TAAR1; shares compounds with TAAR1 agonist; CHO RD-HGA16 hTAAR1, Fluo-8 calcium, beta-PEA response inhibition; inhibition, % at 3 µM; 46% of 2,400 active; AID 651951;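 active = inhibition above the run cutoff, the mean inhibition of all test compounds plus 3 SD, cut at about 49% in these data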;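 note: beta-PEA stimulus applied at its EC80; loss of beta-PEA calcium signal after compound pretreatment read as receptor desensitization; 0% = DMSO with beta-PEA at EC80 and 100% = DMSO alone without agonist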
Ga16 nonsel ant – counter-screen for TAAR1 agonists: nonselective Ga16 antagonists. shares compounds with TAAR1 agonist. CHO-Ga16 ATP-induced calcium, Fluo-8 fluorescence. inhibition, % at 3 µM. 39% of 2,400 active;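 active = inhibition above the plate's mean compound inhibition plus 3 SD, computed per plate, cut at about 22% in these data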;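 note: 0% = EC80 ATP with DMSO and 100% = DMSO wells without ATP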
Numbers without * were called inactive; · = no result shown. In the library only some 3.9% were active in any assay of this set; here they are far more common.

SMILES | OX1R antag-1 | CHO parental Ca | TAAR1 agonist | OX1R antag-2 | TAAR1 antagonist | TAAR1 ag confirm | Ga16 nonsel ag | TAAR1 desens | Ga16 nonsel ant
CC1(C)CC(=O)C(C(C2=C(O)CC(C)(C)CC2=O)c2ccc(Br)s2)C(=O)C1 (stereo unspecified) | -19 | -17 | 51* | 10 | 19 | 22 | 34* | 42 | 27*
C#C[C@]1(O)CCC2C3CCC4=Cc5oncc5CC4(C)C3CCC21C (stereo partly specified) | -17 | 15 | 62* | 26 | 76* | 60* | 43* | 54* | 36*
CCN(CC)c1ccc(/C=C(/C#N)c2nc3ccccc3[nH]2)c(OC(C)C)c1 | 116* | 66* | 92* | 39* | 99* | 25 | 30* | 65* | 64*
Oc1ccccc1C=NCCN=Cc1ccccc1O | 1 | -2 | 3 | 8 | -18 | · | · | · | ·
CC(C)c1ccc(-c2c(NCCc3ccccc3)c(=O)c2=O)cc1 | -4 | 1 | 49* | 4 | -4 | 37 | 2 | 13 | 9
CCCC(=O)N1CCC1(C)C(=O)Nc1ccc2c(c1)OCCO2 (stereo unspecified) | · | · | 5 | · | -25 | · | · | · | ·
COc1ccc2cc(C(=O)N/N=C/c3sc4ccccc4c3O)ccc2c1 | 2 | 5 | 108* | 22 | 28 | 49* | 57* | 44 | 53*
COCCCNCCCCOc1c(Cl)cc(C)cc1Br | -29 | -9 | 59* | 2 | 32 | 92* | 22* | 77* | 8
C#CCOC(=O)CCC(=O)NCCc1ccccc1 | -17 | -7 | 63* | 6 | 77* | 84* | 4 | 97* | 11
CN(C)S(=O)(=O)c1ccc2nc(NC(=O)c3cccnc3)sc2c1 | 5 | -2 | 10 | 4 | -6 | · | · | · | ·
Cc1ccc(CNC(=O)CCc2cn(C)c3ccccc23)cc1 | -23 | -10 | 0 | 6 | -12 | · | · | · | ·
CC(C)(C)CN1CCNC(=O)C1CC(=O)N1CCOc2ccccc2C1 (stereo unspecified) | -20 | -8 | 59* | 18 | 1 | 54* | 3 | 3 | 7
CC(Oc1ccc(Br)cc1)C(=O)Nc1ccc(S(=O)(=O)NC2=NCCCCC2)cc1 (stereo unspecified) | · | · | 95* | · | 72* | 119* | 78* | 81* | 47*
O=C(CC(NCCc1ccccc1)C(=O)O)Nc1ccc(O)cc1 (stereo unspecified) | -6 | -1 | 50* | 5 | 6 | 91* | 1 | 74* | 6
CC(C)c1c(C(=O)N/N=C/c2cccs2)nnn1-c1nonc1N | -30 | -10 | 90* | 6 | 17 | 108* | 72* | 24 | 12
COC(=O)N1C[C@H](OC)[C@H]2C[C@@H]1c1ccccc1O2 | · | · | 2 | · | -8 | · | · | · | ·
O=C(NCCc1ccc(Cl)cc1)c1ncn[nH]1 | 1 | -5 | 48* | 27 | -13 | 46* | 3 | 7 | 4
OC(c1ccccc1)(c1ccccc1)C1CCN(CCCOc2ccc(C(F)(F)F)cc2)CC1 | · | · | 43* | · | 38 | 9 | 19* | 17 | 38*
O=C(Cc1ccc(-c2ccccc2)cc1)NC1CCCC1 | -9 | -4 | 59* | 32 | -4 | 14 | 7 | 2 | 13
CCC(=NCCc1ccccc1)C1=C(O)CCC1=O | -10 | -20 | 87* | 18 | 87* | 104* | 2 | 93* | -3
C[C@@H]1CN([C@@H](C)CO)C(=O)CCCn2nncc2CO[C@@H]1CN(C)C(=O)Nc1ccnc(N2CCOCC2)c1 | · | · | 2 | · | 6 | · | · | · | ·
COc1cccc(Nc2nc(C(N)c3ccccc3)cs2)n1 (stereo unspecified) | · | · | 68* | · | 25 | 66* | 12* | 41 | 20
Oc1ccc(Cl)c(CN2CCN(c3ncc(Cc4ccccc4)cn3)CC2)c1 | · | · | 0 | · | -18 | · | · | · | ·
COc1ccc(C(C#N)=Cc2cc(OC)c(OC)c(OC)c2)cc1 | · | · | 3 | · | 10 | · | · | · | ·
COC(=O)c1cc2ccccc2oc1=O | -21 | -4 | 4 | 31 | -13 | · | · | · | ·
SMILES | OX1R antag-1 | CHO parental Ca | TAAR1 agonist | OX1R antag-2 | TAAR1 antagonist | TAAR1 ag confirm | Ga16 nonsel ag | TAAR1 desens | Ga16 nonsel ant
CN(C)CCCN(C(=O)c1ccc(S(=O)(=O)N2CCc3ccccc3C2)cc1)c1nc2c(F)cccc2s1 | -13 | -32 | 31 | 2 | 30 | · | · | · | ·
C#CCN1C(=O)[C@]2(OCCC=C[C@H]2C)c2cc(OC)ccc21 | · | · | 1 | · | 11 | · | · | · | ·
CC1=NN(c2ccccc2)C(c2ccco2)C1 (stereo unspecified) | · | · | 0 | · | -3 | · | · | · | ·
Cc1ccc(C(=O)O/N=C(\N)Cc2cccc3ccccc23)cc1 | -21 | -21 | 57* | 7 | 40 | 52* | -1 | 11 | -1
COc1cc(O)cc2c1[C@@H]1Oc3c(ccc(O)c3CC=C(C)C)[C@@H]1CO2 | -17 | 0 | 0 | 24 | 13 | · | · | · | ·
Cc1c(Nc2nc3ccccc3nc2NS(=O)(=O)c2cccc(Cl)c2)c(=O)n(-c2ccccc2)n1C | -32 | -9 | 1 | 27 | -17 | · | · | · | ·
O=C(COc1ccc(F)cc1)NNC(=O)c1cc2ccccc2oc1=O | -24 | -14 | · | 57 | · | · | 0 | · | 4
Nc1[nH]c(=O)ncc1-c1ccc([N+](=O)[O-])cc1 | · | · | 2 | · | -11 | · | · | · | ·
O=C1c2ccccc2S(=O)(=O)c2cc(C(=O)N3CCN(C(=O)c4ccccc4)CC3)ccc21 | -12 | -5 | 7 | 39 | 4 | · | · | · | ·
Cc1ccc(CCNC(=O)C2CCN(S(=O)(=O)c3cccc4nsnc34)CC2)cc1 | -23 | -9 | 77* | 21 | 56* | 1 | 4 | 16 | 19
C[C@@H]1CN([C@@H](C)CO)C(=O)CCCn2nncc2CO[C@H]1CN(C)C(=O)C1CC1 | · | · | 2 | · | -4 | · | · | · | ·
